Test results: ChEMBL document CHEMBL1629663, “Postantibiotic effects of telavancin against 16 gram-positive organisms” (Antimicrob Agents Chemother, 2009)
In brackets after ≈: the same amount, converted by molar mass.

Legend:
Enterococcus faecium [1] = test: Antimicrobial activity against Enterococcus faecium HMC 588 by microdilution method; type: functional
Enterococcus faecium [2] = test: Antimicrobial activity against Enterococcus faecium HMC 588 assessed as time required to induce sub-MIC effect at 0.3 times MIC exposed for 2 hrs by plate counting method; type: functional
Outline: (§1)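 Unexposed Mueller-Hinton broth cultures (about 5 × 10^6 CFU/ml, 35°C) were handled as in the PA-SME set but without the 10× MIC pre-exposure. They were diluted 1:1,000, then given telavancin at final 0.2, 0.3 or 0.4× MIC, with a drug-free control. Viable counts were taken every 2 h until McFarland no. 1 turbidity. Effect duration comes from log10 CFU/ml-time plots; two separate experiments with new inocula.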

Streptococcus agalactiae [3] = test: Antimicrobial activity against Streptococcus agalactiae HMC 5 assessed as time required to induce sub-MIC effect at 0.2 times MIC exposed for 2 hrs by plate counting method; type: functional; outline: as §1
Staphylococcus aureus [4] = test: Antimicrobial activity against vancomycin-resistant-, methicillin-resistant Staphylococcus aureus 510 assessed as time required to induce sub-MIC effect at 0.4 times MIC exposed for 2 hrs by plate counting method; type: functional
Outline: (§2)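 Sub-MIC effect: cultures not preexposed to drug were diluted and handled as in the PA-SME procedure in Mueller-Hinton broth with final 0.2, 0.3 or 0.4× MIC, plus a drug-free control. Viable plate counts were taken every 2 h until McFarland 1 turbidity. Duration was derived from growth curves. Two experiments were run, each with a new inoculum.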

Staphylococcus aureus [5] = test: Antimicrobial activity against vancomycin-susceptible-, methicillin-resistant Staphylococcus aureus 1307 assessed as time required to induce sub-MIC effect at 0.3 times MIC exposed for 2 hrs by plate counting method; type: functional; outline: as §2
Staphylococcus aureus [6] = test: Antimicrobial activity against vancomycin-intermediate-, methicillin-resistant Staphylococcus aureus 1984 assessed as time required to induce sub-MIC effect at 0.4 times MIC […] by plate counting method; type: functional
Outline: (§3)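 SME, viable plate count method: no prior drug exposure. About 5 × 10^6 CFU/ml in Mueller-Hinton broth at 35°C received 0.2, 0.3 or 0.4× MIC, alongside a drug-free tube. Counts were taken at the start, then every 2 h until McFarland no. 1 turbidity, as log10 CFU/ml against time. Two separate experiments, each with a new inoculum.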

Staphylococcus aureus [7] = test: Antimicrobial activity against heterogenous vancomycin-intermediate-, methicillin-resistant Staphylococcus aureus 873 assessed as time required to induce sub-MIC effect at 0.4 times MIC […] by plate counting method; type: functional; outline: as §3
Staphylococcus aureus [8] = test: Antimicrobial activity against heterogenous vancomycin-intermediate-, methicillin-resistant Staphylococcus aureus 873 assessed as time required to induce post antibiotic sub-MIC effect at 0.3 times MIC […] by plate counting method; type: functional
Outline: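 PAE was first induced with 10× MIC for 1 h at 35°C (inoculum about 5 × 10^6 CFU/ml, Mueller-Hinton broth) and ended by 1:1,000 dilution. Cultures were then split and given 0.2, 0.3 or 0.4× MIC, with one tube left without drug. Viable counts were taken before exposure, after dilution, then every 2 h until McFarland no. 1 turbidity. Two separate experiments, each with a new inoculum.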

Staphylococcus aureus [9] = test: Antimicrobial activity against vancomycin-resistant-, methicillin-resistant Staphylococcus aureus 510 assessed as time required to induce post antibiotic sub-MIC effect at 0.2 times MIC pre-exposed to Telavancin for 1 hr by plate counting method
Enterococcus faecalis = test: Antimicrobial activity against Enterococcus faecalis HMC 571 assessed as time required to induce post antibiotic sub-MIC effect at 0.3 times MIC […] by plate counting method; type: functional
Outline: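 Mueller-Hinton broth cultures of about 5 × 10^6 CFU/ml were pre-exposed to telavancin at 10× MIC for 1 h at 35°C, then diluted 1:1,000. Telavancin was re-added to final 0.2, 0.3 or 0.4× MIC, alongside a drug-free tube. Viable counts were taken before exposure, after dilution, then every 2 h until McFarland no. 1 turbidity. Duration comes from log10 CFU/ml-versus-time plots; two separate experiments with fresh inocula.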

Streptococcus agalactiae [10] = test: Antimicrobial activity against Streptococcus agalactiae HMC 5 assessed as time required to induce sub-MIC effect at 0.3 times MIC exposed for 2 hrs by plate counting method; type: functional; outline: as §1
Staphylococcus aureus [11] = test: Antimicrobial activity against vancomycin-susceptible-, methicillin-resistant Staphylococcus aureus 1307 assessed as post-antibiotic effect at 10 times MIC pre-exposed to Telavancin for 1 hr by plate counting method; type: functional
Outline: (§4)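 Direct colony suspensions (~5 × 10^6 CFU/ml) were exposed to 10× MIC for 1 h at 35°C with shaking in Mueller-Hinton broth, then diluted 1:1,000 to remove drug. Viable plate counts were taken before exposure, at 0 h, then every 2 h until turbidity reached McFarland 1. PAE = T − C, the time for counts to rise 1 log10 versus the unexposed control. Two separate experiments were run.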

[12] = Protein binding healthy human serum; type: ADME, cell-free; conditions: read-out: PB
Staphylococcus aureus [13] = test: Antimicrobial activity against vancomycin-resistant-, methicillin-resistant Staphylococcus aureus 510 assessed as post-antibiotic effect at 10 times MIC pre-exposed for 1 hr by plate counting method; type: functional; outline: as §4
Staphylococcus aureus [14] = test: Antimicrobial activity against vancomycin-intermediate-, methicillin-resistant Staphylococcus aureus 1287 by microdilution method; type: functional
Staphylococcus aureus [15] = test: Antimicrobial activity against vancomycin-intermediate-, methicillin-resistant Staphylococcus aureus 1984 assessed as time required to induce post antibiotic sub-MIC effect at 0.2 times MIC pre-exposed to Telavancin for 1 hr by plate counting method
Enterococcus faecium [16] = test: Antimicrobial activity against Enterococcus faecium HMC 588 assessed as post-antibiotic effect at 10 times MIC pre-exposed to Telavancin for 1 hr by plate counting method; type: functional
Outline: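 Organisms were suspended in Mueller-Hinton broth from overnight blood agar colonies at about 5 × 10^6 CFU/ml. Cultures were exposed to telavancin at 10× MIC for 1 h at 35°C in a shaking water bath, then diluted 1:1,000 to remove the drug, with an untreated growth control. Viable counts were taken before exposure, at 0 h, then every 2 h until McFarland no. 1 turbidity. PAE = T − C, the time to a 1 log10 rise. Two experiments.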

Staphylococcus aureus [17] = test: Antimicrobial activity against vancomycin-susceptible-, methicillin-resistant Staphylococcus aureus 1306 assessed as time required to induce post antibiotic sub-MIC effect at 0.2 times MIC pre-exposed to Telavancin […] by plate counting method; type: functional
Outline: (§5)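 After 1 h preexposure to 10× MIC at 35°C and 1:1,000 dilution, cultures were split, and drug was re-added to final 0.2, 0.3 or 0.4× MIC, with a drug-free tube. Viable counts were taken every 2 h until McFarland 1 turbidity. Duration was derived from log10 CFU/ml versus time curves. Two experiments were run, each with a new inoculum.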

Staphylococcus aureus [18] = test: Antimicrobial activity against vancomycin-resistant-, methicillin-resistant Staphylococcus aureus 510 assessed as time required to induce post antibiotic sub-MIC effect at 0.4 times MIC […] by plate counting method; type: functional; outline: as §5
Staphylococcus aureus [19] = test: Antimicrobial activity against vancomycin-susceptible-, methicillin-resistant Staphylococcus aureus 1307 assessed as time required to induce post antibiotic sub-MIC effect at 0.4 times MIC […] by plate counting method; type: functional; outline: as §5

CCCCCCCCCCNCCN[C@@]1(C)C[C@H](O[C@H]2[C@H](Oc3c4cc5cc3Oc3ccc(cc3Cl)[C@@H](O)[C@@H](NC(=O)[C@@H](CC(C)C)NC)C(=O)N[C@@H](CC(N)=O)C(=O)N[C@H]5C(=O)N[C@H]3C(=O)N[C@H](C(=O)N[C@H](C(=O)O)c5cc(O)c(CNCP(=O)(O)O)c(O)c5-c5cc3ccc5O)[C@H](O)c3ccc(c(Cl)c3)O4)O[C@H](CO)[C@@H](O)[C@@H]2O)O[C@@H](C)[C@H]1O [TELAVANCIN]
MIC (Enterococcus faecium [1]): 0.12 µg/mL (≈ 0.0684 µM) | PAE (Enterococcus faecium [2]): 7.2 h | PAE (Streptococcus agalactiae [3]): 0.2 h | PAE (Staphylococcus aureus [4]): 3.6 h | PAE (Staphylococcus aureus [5]): 2.6 h | PAE (Staphylococcus aureus [6]): 10 h | PAE (Staphylococcus aureus [7]): 1 h | PAE (Staphylococcus aureus [8]): 4.8 h | PAE (Staphylococcus aureus [9]): 5.6 h | PAE (Enterococcus faecalis): 7.2 h | PAE (Streptococcus agalactiae [10]): 2.1 h | PAE (Staphylococcus aureus [11]): 1.1 h | fraction unbound [12]: ≤ 0.1 | PAE (Staphylococcus aureus [13]): 1.3 h | MIC (Staphylococcus aureus [14]): 0.5 µg/mL (≈ 0.285 µM) | PAE (Staphylococcus aureus [15]): 6.8 h | PAE (Enterococcus faecium [16]): 1.2 h | PAE (Staphylococcus aureus [17]): 2.9 h | PAE (Staphylococcus aureus [18]): 8.1 h | PAE (Staphylococcus aureus [19]): > 10.5 h
